Experimental data taken from ChEMBL document CHEMBL1145999, “Synthesis and Ca2+-mobilizing activity of purine-modified mimics of adenophostin A: a model for the adenophostin-Ins(1,4,5)P3 receptor interaction” (J Med Chem, 2003).

Assays:
Rattus norvegicus [1] = species on record: Rattus norvegicus; assay: Effective concentration causing half-maximal [Ca2+] release in rat hepatocytes; type: functional; details: Hepatocyte
Outline: (§1)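 Permeabilized rat hepatocytes loaded with 45Ca2+ to steady state for 5 min at 37 °C in cytosol-like medium (pH 7.0, free Ca2+ 200 nM) with ATP 1.5 mM, creatine phosphate/creatine phosphokinase and FCCP 10 µM. Thapsigargin 1.25 µM added; 30 s later, agonist for 60 s; store 45Ca2+ measured by rapid filtration. Four-parameter logistic fit gave maximal response, EC50, Hill slope. Means ± SEM.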

[2] = Hill coefficient was determined; type: functional; outline: as §1
Rattus norvegicus [3] = species on record: Rattus norvegicus; assay: The % of actively accumulated [Ca2+] released by a maximally effective concentration of the compound; type: functional; outline: as §1
Rattus norvegicus [4] = species on record: Rattus norvegicus; assay: Potency for [Ca2+] release in rat hepatocytes with respect to compound 2; details: Hepatocyte

Compound | EC50 (Rattus norvegicus [1]) | Hill slope [2] | Max response (Rattus norvegicus [3]) | relative potency (Rattus norvegicus [4])
CNc1nc(OC)nc2c1ncn2C1O[C@H](CO)[C@H](O[C@@H]2OC(CO)[C@H](OP(=O)(O)O)C(OP(=O)(O)O)[C@@H]2O)[C@@H]1OP(=O)(O)O (some centres not stated) | 0.082 µM | 8.8 | 34% | 0.17
O=P(O)(O)OC1[C@@H](OP(=O)(O)O)C(CO)O[C@@H](O[C@@H]2[C@H](OP(=O)(O)O)C(n3cnc4c(NC5CCCC5)ncnc43)O[C@@H]2CO)[C@H]1O (some centres not stated) | 0.013 µM | 2.2 | 35% | 0.77
O=P(O)(O)OC1[C@@H](OP(=O)(O)O)C(CO)O[C@@H](O[C@@H]2[C@H](OP(=O)(O)O)C(n3cnc4c(NC5CCCCC5)ncnc43)O[C@@H]2CO)[C@H]1O (some centres not stated) | 0.025 µM | 2.3 | 45% | 0.56
COc1ncnc2c1ncn2C1O[C@H](CO)[C@H](O[C@@H]2OC(CO)[C@H](OP(=O)(O)O)C(OP(=O)(O)O)[C@@H]2O)[C@@H]1OP(=O)(O)O (some centres not stated) | 0.019 µM | 3.8 | 34% | 0.57
Nc1ncnc2c1ncn2C1O[C@H](CO)[C@H](O[C@@H]2OC(CO)[C@H](OP(=O)(O)O)C(OP(=O)(O)O)[C@@H]2O)[C@@H]1OP(=O)(O)O (some centres not stated) | 0.014 µM | 2.4 | 35% | 1
O=P(O)(O)O[C@@H]1[C@H](O)[C@H](O)[C@@H](OP(=O)(O)O)[C@H](OP(=O)(O)O)[C@H]1O [INS(1,4,5)P3] | 0.185 µM | 2.3 | 35% | 0.08
CNc1ncnc2c1ncn2C1O[C@H](CO)[C@H](O[C@@H]2OC(CO)[C@H](OP(=O)(O)O)C(OP(=O)(O)O)[C@@H]2O)[C@@H]1OP(=O)(O)O (some centres not stated) | 0.013 µM | 2.1 | 37% | 0.8
CN(C)c1ncnc2c1ncn2C1O[C@H](CO)[C@H](O[C@@H]2OC(CO)[C@H](OP(=O)(O)O)C(OP(=O)(O)O)[C@@H]2O)[C@@H]1OP(=O)(O)O (some centres not stated) | 0.019 µM | 2.1 | 39% | 0.82
